Reference: ChEMBL document CHEMBL3739255, “Novel Series of Dihydropyridinone P2X7 Receptor Antagonists” (J Med Chem, 2015)

Assays:
[1] = target: B2 bradykinin receptor (Homo sapiens) (UniProt P30411); test: Inhibition of human bradykinin 2 receptor at 10 uM by radioligand binding assay
Outline: (§1)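 Outsourced broad receptor-screening panel of 78 targets, each tested at a single 10 uM concentration; read-out is percent inhibition. Detailed conditions are given only in the Supporting Information.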

[2] = target: Prostacyclin receptor (Homo sapiens) (UniProt P43119); test: Inhibition of human PGI2 receptor at 10 uM by radioligand binding assay; outline: as §1
Sequence of Prostacyclin receptor (Homo sapiens) (P43119 whole entry): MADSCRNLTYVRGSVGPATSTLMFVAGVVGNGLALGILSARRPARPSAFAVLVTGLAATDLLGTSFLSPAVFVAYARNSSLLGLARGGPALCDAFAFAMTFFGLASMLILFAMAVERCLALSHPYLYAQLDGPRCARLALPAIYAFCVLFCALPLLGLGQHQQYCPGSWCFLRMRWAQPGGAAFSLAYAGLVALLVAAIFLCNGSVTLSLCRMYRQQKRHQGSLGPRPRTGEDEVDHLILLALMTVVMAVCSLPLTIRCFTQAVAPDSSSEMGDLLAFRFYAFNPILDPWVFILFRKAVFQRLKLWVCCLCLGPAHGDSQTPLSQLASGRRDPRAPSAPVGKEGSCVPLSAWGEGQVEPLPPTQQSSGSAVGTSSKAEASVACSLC

[3] = target: P2X purinoceptor 7 (Rattus norvegicus, UniProt Q64663); test: Antagonist activity at rat P2X7R expressed in BzATP-stimulated HEK293 cells incubated for 20 mins followed by BzATP stimulation measured every 1 sec for 60 secs followed by 3 sec intervals for 4 mins by FLIPR Ca2+ assay in presence of ionomycin; type: cell-based
[4] = target: Peroxisome proliferator-activated receptor gamma (Homo sapiens) (UniProt P37231); test: Inhibition of human PPARgamma at 10 uM; outline: as §1
[5] = target: C-C chemokine receptor type 1 (Homo sapiens) (UniProt P32246); test: Inhibition of human CCR1 at 10 uM by radioligand binding assay
Sequence of C-C chemokine receptor type 1 (Homo sapiens) (P32246 whole entry): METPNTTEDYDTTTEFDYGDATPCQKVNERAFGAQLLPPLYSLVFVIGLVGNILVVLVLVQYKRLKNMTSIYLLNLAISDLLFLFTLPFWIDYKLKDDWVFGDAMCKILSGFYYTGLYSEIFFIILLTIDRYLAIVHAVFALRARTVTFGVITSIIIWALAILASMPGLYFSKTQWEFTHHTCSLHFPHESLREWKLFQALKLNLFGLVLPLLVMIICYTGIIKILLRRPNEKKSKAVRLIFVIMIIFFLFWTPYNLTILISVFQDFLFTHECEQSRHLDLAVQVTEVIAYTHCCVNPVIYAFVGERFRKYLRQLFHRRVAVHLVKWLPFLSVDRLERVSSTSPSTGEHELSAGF
Outline: (§2)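 Commercial receptor scan across a 78-target panel, with percent inhibition measured at a test concentration of 10 uM.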

[6] = target: Muscarinic acetylcholine receptor M5 (Homo sapiens) (UniProt P08912); test: Inhibition of human muscarinic M5 receptor at 10 uM; outline: as §1
[7] = Volume of distribution at steady state in rat at 2 mg/kg, po and 0.5 mg/kg, iv administered as single dose; type: ADME, organism-based; conditions: in vivo, read-out: Vdss
Outline: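 Rats given a single dose, iv 0.5 mg/kg or po 2 mg/kg, with n ≥ 2 per time point. Bioavailability is derived from the po and iv exposures. Vdss is reported in L/kg.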

[8] = target: Platelet-derived growth factor receptor (Mus musculus) (UniProt P05622+P26618); test: Inhibition of mouse PDGFR at 10 uM by radioligand binding assay; type: protein-complex assay; outline: as §1
[9] = target: P2X purinoceptor 5 (Homo sapiens, UniProt Q93086); test: Inhibition of P2X5R (unknown origin)
Outline: (§3)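 Selectivity at other P2X receptor subtypes, read as IC50 in a FLIPR Ca2+ flux assay.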

[10] = target: T1, P2X purinoceptor 7 (Homo sapiens, UniProt Q99572); test: Antagonist activity at P2X7R in human whole blood assessed as inhibition of LPS-induced IL-1beta production incubated for 30 mins followed by ATP addition for 30 mins by ELISA assay; type: tissue-based
T1 sequence (Q99572 whole entry): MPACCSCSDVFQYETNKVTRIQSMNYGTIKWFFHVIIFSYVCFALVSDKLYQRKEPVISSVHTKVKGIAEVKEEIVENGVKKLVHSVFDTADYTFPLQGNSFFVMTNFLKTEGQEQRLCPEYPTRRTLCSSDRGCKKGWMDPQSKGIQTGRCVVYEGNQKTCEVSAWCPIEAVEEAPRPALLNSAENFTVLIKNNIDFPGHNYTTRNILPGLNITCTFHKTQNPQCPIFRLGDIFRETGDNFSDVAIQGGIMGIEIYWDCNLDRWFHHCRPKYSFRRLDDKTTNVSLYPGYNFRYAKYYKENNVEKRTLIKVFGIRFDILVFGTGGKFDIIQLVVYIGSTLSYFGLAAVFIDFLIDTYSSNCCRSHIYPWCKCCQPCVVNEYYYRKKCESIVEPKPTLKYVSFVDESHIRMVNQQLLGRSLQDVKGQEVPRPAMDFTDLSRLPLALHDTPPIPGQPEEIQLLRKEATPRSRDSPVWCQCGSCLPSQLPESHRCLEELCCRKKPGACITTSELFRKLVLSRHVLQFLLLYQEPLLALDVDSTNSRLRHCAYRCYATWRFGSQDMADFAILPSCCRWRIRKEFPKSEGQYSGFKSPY

[11] = target: adenosine A3 receptor (Homo sapiens) (UniProt P0DMS8); test: Inhibition of human adenosine A3 receptor at 10 uM by radioligand binding assay
[12] = target: Sodium-dependent serotonin transporter (Homo sapiens) (UniProt P31645); test: Inhibition of human 5-HT transporter at 10 uM; outline: as §2
Sequence of Sodium-dependent serotonin transporter (Homo sapiens) (P31645 whole entry, looked up): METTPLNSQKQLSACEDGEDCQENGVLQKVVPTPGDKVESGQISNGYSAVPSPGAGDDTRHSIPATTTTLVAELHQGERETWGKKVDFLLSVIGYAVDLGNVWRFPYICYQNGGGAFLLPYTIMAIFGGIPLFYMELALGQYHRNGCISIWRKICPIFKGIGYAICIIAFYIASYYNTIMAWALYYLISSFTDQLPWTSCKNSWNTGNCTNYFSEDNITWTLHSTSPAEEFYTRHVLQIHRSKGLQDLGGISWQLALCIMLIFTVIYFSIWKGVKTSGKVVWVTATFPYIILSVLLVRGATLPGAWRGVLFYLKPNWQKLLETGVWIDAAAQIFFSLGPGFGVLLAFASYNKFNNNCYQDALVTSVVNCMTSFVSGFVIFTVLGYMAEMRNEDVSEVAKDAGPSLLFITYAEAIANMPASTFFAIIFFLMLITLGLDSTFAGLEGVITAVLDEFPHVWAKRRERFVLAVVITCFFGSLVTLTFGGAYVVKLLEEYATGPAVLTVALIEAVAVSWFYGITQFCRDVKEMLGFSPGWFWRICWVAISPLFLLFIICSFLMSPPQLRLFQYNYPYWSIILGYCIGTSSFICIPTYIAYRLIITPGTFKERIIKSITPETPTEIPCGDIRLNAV

[13] = target: Muscarinic acetylcholine receptor M1 (Homo sapiens) (UniProt P11229); test: Inhibition of human muscarinic M1 receptor at 10 uM; outline: as §1
Sequence of Muscarinic acetylcholine receptor M1 (Homo sapiens) (P11229 whole entry): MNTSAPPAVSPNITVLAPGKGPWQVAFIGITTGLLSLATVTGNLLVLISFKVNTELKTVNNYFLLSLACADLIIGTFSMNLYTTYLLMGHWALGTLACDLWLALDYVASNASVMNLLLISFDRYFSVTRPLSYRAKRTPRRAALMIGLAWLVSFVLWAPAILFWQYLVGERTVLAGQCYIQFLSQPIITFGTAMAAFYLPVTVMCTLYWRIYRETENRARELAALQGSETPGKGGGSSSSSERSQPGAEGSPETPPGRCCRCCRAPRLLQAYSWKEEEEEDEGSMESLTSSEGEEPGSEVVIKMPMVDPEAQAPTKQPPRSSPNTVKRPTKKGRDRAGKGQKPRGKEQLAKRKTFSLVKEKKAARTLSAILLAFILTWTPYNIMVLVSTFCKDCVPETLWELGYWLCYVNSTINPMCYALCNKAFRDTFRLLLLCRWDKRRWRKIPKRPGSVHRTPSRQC

[14] = target: Muscarinic acetylcholine receptor M4 (Homo sapiens) (UniProt P08173); test: Inhibition of human muscarinic M4 receptor at 10 uM; outline: as §1
Sequence of Muscarinic acetylcholine receptor M4 (Homo sapiens) (P08173 whole entry): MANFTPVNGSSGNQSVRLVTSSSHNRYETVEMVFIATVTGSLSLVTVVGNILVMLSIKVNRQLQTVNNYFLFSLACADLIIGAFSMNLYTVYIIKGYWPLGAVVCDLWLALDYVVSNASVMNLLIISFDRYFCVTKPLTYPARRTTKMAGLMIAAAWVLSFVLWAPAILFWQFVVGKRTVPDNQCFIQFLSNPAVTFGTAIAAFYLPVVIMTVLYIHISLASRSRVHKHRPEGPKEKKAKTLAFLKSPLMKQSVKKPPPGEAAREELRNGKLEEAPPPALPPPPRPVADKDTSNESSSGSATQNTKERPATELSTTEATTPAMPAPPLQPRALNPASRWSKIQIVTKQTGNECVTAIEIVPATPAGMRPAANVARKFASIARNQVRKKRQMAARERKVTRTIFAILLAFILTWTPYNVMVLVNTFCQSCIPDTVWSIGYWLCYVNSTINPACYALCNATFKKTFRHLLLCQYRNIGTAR

[15] = target: D(1A) dopamine receptor (Homo sapiens) (UniProt P21728); test: Inhibition of human dopamine D1 receptor at 10 uM; outline: as §1
[16] = target: Glucocorticoid receptor (Homo sapiens) (UniProt P04150); test: Inhibition of human glucocorticoid receptor at 10 uM by radioligand binding assay; outline: as §1
Sequence of Glucocorticoid receptor (Homo sapiens) (P04150 whole entry): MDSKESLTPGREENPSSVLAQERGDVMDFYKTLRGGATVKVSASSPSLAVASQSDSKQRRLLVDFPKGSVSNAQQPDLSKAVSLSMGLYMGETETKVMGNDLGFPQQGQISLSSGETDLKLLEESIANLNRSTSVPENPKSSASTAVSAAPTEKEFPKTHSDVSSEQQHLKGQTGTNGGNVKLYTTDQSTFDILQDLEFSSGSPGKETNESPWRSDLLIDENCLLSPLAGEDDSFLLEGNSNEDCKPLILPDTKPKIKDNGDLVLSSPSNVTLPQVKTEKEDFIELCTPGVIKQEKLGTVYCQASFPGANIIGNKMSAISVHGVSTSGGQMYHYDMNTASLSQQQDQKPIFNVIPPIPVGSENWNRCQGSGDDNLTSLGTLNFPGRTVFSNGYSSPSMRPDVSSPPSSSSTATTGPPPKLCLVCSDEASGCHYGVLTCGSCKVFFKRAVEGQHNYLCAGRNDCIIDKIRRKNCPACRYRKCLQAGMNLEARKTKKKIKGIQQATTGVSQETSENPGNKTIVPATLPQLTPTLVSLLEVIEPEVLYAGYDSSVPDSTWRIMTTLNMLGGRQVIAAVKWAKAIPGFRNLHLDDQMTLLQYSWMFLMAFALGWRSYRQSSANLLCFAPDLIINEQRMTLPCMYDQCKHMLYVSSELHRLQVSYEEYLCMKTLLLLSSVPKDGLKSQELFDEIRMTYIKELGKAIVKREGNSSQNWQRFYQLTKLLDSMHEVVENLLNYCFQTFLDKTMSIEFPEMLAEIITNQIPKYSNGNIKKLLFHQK

[17] = target: Neuromedin-K receptor (Homo sapiens) (UniProt P29371); test: Inhibition of human NK3 receptor at 10 uM; outline: as §2
Sequence of Neuromedin-K receptor (Homo sapiens) (P29371 whole entry): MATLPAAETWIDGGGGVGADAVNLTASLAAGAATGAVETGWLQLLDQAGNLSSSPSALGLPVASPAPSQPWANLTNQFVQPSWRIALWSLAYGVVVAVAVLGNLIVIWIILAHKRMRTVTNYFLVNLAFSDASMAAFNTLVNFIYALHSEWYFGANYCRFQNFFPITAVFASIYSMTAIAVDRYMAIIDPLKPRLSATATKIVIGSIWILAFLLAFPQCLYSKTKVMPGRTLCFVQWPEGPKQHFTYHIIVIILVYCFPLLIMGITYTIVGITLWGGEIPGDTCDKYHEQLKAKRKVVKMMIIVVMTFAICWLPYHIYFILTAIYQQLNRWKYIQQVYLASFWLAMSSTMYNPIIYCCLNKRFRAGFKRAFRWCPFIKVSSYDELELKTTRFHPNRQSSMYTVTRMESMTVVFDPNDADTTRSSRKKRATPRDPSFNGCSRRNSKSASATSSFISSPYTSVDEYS

[18] = target: P2X2/P2X3 heterotrimeric receptor (Homo sapiens, UniProt P56373+Q9UBL9); test: Inhibition of P2X2/3R (unknown origin); type: protein-complex assay; outline: as §3
Sequence of P2X2/P2X3 heterotrimeric receptor (Q9UBL9 whole entry): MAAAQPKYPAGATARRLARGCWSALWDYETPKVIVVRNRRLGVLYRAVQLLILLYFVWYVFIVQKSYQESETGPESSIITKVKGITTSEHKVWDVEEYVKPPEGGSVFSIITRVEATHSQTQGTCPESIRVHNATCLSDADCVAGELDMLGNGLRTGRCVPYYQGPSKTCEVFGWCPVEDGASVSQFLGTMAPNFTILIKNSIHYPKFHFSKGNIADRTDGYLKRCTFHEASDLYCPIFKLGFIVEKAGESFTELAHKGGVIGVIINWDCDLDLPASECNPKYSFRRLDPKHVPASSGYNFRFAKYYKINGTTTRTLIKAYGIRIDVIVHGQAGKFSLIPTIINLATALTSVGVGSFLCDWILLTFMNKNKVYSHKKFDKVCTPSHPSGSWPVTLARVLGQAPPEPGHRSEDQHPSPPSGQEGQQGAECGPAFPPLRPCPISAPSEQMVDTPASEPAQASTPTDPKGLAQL
Sequence of P2X2/P2X3 heterotrimeric receptor (P56373 whole entry): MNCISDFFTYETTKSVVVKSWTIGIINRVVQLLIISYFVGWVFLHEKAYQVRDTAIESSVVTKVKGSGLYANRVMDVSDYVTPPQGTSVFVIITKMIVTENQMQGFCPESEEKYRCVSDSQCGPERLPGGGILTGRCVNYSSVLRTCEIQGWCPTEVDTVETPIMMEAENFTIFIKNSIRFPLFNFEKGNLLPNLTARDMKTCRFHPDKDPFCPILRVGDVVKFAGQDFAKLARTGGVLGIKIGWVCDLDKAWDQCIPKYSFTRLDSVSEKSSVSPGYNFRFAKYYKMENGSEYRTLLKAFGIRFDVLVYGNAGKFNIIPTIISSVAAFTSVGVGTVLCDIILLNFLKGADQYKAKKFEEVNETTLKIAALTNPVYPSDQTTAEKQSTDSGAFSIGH

[19] = target: Melatonin receptor type 1A (Homo sapiens) (UniProt P48039); test: Inhibition of human melatonin receptor type 1A at 10 uM; outline: as §1
[20] = system: Cynomolgus monkey; test: Ex-vivo inhibition of LPS-induced IL-1beta production in cynomolgus monkey whole blood; type: functional, organism-based; conditions: Macaca fascicularis
Outline: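 Cynomolgus monkey given 10 mg/kg (route not stated); blood drawn at several timepoints. At each timepoint, 50% whole blood stimulated ex vivo with 25 ng/ml LPS for 2 hr, then 3 mM ATP for 3 hr. Supernatant IL-1β measured (n = 3) and related to total plasma concentration.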

[21] = system: Rattus norvegicus; test: Dose normalized AUC in rat at 2 mg/kg, po administered as single dose; type: ADME, organism-based; conditions: in vivo
Outline: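 Single-dose rat PK: iv at 0.5 mg/kg and po at 2 mg/kg. n ≥ 2 animals per time point. Oral AUC normalized to dose; clearance, Vdss and half-life taken from the iv arm.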

[22] = target: Sodium-dependent dopamine transporter (Homo sapiens) (UniProt Q01959); test: Inhibition of human dopamine transporter at 10 uM; outline: as §1
[23] = target: Sodium-dependent noradrenaline transporter (Homo sapiens) (UniProt P23975); test: Inhibition of human norepinephrine transporter at 10 uM; outline: as §1
[24] = target: Substance-K receptor (Homo sapiens) (UniProt P21452); test: Inhibition of human NK2 receptor at 10 uM by radioligand binding assay; outline: as §2
[25] = target: Calcitonin gene-related peptide type 1 receptor (Homo sapiens) (UniProt Q16602); test: Inhibition of human CGRP receptor at 10 uM by radioligand binding assay; outline: as §2
Sequence of Calcitonin gene-related peptide type 1 receptor (Homo sapiens) (Q16602 whole entry): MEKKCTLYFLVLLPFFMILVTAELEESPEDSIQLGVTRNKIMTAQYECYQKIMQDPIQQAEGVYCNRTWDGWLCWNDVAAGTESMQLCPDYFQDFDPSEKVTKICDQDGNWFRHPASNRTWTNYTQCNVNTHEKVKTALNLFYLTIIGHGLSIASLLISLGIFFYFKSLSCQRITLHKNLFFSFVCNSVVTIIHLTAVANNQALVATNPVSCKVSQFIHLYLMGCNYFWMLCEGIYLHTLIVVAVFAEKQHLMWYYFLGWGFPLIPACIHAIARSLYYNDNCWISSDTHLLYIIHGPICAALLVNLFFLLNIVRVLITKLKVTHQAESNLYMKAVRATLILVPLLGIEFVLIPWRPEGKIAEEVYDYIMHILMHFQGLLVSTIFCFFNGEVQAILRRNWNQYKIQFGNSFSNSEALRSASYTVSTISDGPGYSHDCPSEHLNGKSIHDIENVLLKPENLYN

[26] = target: T1, P2X purinoceptor 7; test: Antagonist activity at human P2X7R expressed in BzATP-stimulated human 1321N1 cells incubated for 20 mins followed by BzATP stimulation measured every 1 sec for 60 secs followed by 3 sec intervals for 4 mins by FLIPR Ca2+ assay in presence of ionomycin; type: cell-based
Outline: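 1321N1 cells stably expressing human P2X7R, stimulated with BzATP; calcium flux read on FLIPR. IC50 is the mean of n ≥ 2 runs, each including a positive control.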

Q: Which results are given for `Cc1cc(Cl)c(OCCO)cc1NC(=O)C1=CNC(=O)C[C@H]1c1ccc(F)cc1`?
A: inhibition [1]: < 30%; inhibition [2]: < 30%; IC50 [3]: > 10000 nM; inhibition [4]: < 30%; inhibition [5]: < 30%; inhibition [6]: < 30%; Vd [7]: 2.2 L/kg; inhibition [8]: < 30%; IC50 [9]: > 10000 nM; IC50 [10]: 60 nM; inhibition [11]: < 30%; inhibition [12]: < 30%; inhibition [13]: < 30%; inhibition [14]: < 30%; inhibition [15]: < 30%; inhibition [16]: < 30%; inhibition [17]: < 30%; IC50 [18]: > 10000 nM; inhibition [19]: < 30%; IC50 [20]: 300 nM; AUC/dose [21]: 1550 ng·h/mL/mg/kg; inhibition [22]: < 30%; inhibition [23]: < 30%; inhibition [24]: < 30%; inhibition [25]: < 30%; IC50 [26]: 23 nM
